High-throughput results from PubChem.
Rows were chosen to be rich in hits. Some 6.8% of all compounds tested hit in one or more screens of this group.
HER2 expr 66K = inhibitors of human Her2 kinase expression; actives 0.69% (n = 65,000); P04626; AID 645; HER2 level % of control, % at 10 µM; SKBR-3 HER2 protein level, AlphaScreen, 18-24 h; stronger effect = lower value;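 active = HER2 level under 5% of the carrier-only control; inconclusive = no clear call, values can overlap the other calls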;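 also: 100% = DMSO carrier and 0% = 500 nM PU-H71 HSP90 inhibitor; lower value means stronger loss of Her2 protein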
M1 ag = M1 muscarinic receptor agonism; CHO-M1 cells, Fluo-4 calcium fluorescence, agonist mode; stronger effect = higher value; B-score at 10 µM; actives 3% (n = 64,000);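 active = fluorescence rise, raw or as B-score row- and column-corrected plate score, outside the 99.7% band of its plate's samples, either direction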
M1 antag = blocks the rat M1 muscarinic receptor response to acetylcholine. B-score at 10 µM. AID 628. actives 3.4% (n = 64,000). CHO-M1 cells, Fluo-4 calcium, ACh EC80 antagonist mode; stronger effect = lower value;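 active = calcium fluorescence response, raw or row-and-column corrected B-score, differing from the plate sample mean either way at a set confidence level, mostly lower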
Cdc25B inh = human M-phase inducer phosphatase 2 inhibition; inhibition, %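 (compounds tested at 10 µM final in the well)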; recombinant Cdc25B, OMFP fluorescence Ex485/Em525; P30305; actives 0.1% (n = 65,000); in the data active = inhibition above about 50%
MKP-1 inh = human dual specificity phosphatase 1 inhibition; P28562; recombinant MKP-1, OMFP hydrolysis fluorescence; inhibition, %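 (compounds tested at a single concentration somewhere between 10 and 100 µM)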; actives 0.15% (n = 65,000);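 active = inhibition above about 50%, limit read from the data; inconclusive = inhibition over screen mean plus 3 SD, below that limit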;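 also: 0% = DMSO max control wells and 100% = wells with enzyme stopped by NaOH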
Target sequence (P28562 whole entry, looked up): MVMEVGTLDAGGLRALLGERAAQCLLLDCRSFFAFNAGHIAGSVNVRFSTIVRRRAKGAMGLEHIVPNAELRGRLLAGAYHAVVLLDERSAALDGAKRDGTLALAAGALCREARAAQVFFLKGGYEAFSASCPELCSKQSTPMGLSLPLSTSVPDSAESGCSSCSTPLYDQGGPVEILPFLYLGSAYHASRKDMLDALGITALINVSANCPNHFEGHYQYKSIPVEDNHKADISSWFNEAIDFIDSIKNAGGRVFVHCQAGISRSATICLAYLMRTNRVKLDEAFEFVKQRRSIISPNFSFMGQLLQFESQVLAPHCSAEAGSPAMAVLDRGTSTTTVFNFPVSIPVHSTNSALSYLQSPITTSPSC
HEK293 NFkB inh = inhibitors of the PMA/ionomycin-induced NF-kB reporter in HEK293 cells; HEK-293 NF-kB luciferase reporter, luminescence; inhibition, % at 3 µM; actives 0.21% (n = 62,000); AID 465;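 active = inhibition above the mean of all tested compounds plus 3 SD, cut at about 40% in these data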;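 also: 0% = stimulated DMSO wells and 100% = 10 µM reference inhibitor 5653914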
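System: NF-kB luciferase reporter HEK-293 cells | Replication: Single test | Control set: DMSO vs reference inhibitor | Evaluation: % inhibition | Schedule: 1 h pretreatment, 16 h stimulation, 37 °C | Probe or stimulus: PMA with ionomycin | Compound dosing: One dose, 3 µM | Detection: Luciferase luminescence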
M1 ag confirm = confirmation of rat M1 muscarinic receptor agonists. shares compounds with M1 ag. AID 1488. CHO-M1 cells, Fluo-4 calcium fluorescence, agonist mode; actives lie on both sides. actives 19% (n = 1,700). fluorescence change (max-min) at 10 µM;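 active = fluorescence change differs from the solvent-only DMSO control mean at a set confidence level in both duplicate runs; inconclusive = differs from solvent-only control mean in just one of two runs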;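 also: an EC20 dose of acetylcholine follows compound addition during the same imaging run; raw fluorescence intensity difference in instrument units with no normalization to controls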
M4 agonist ctr = rat M4 muscarinic agonism, M1 counter-screen; fluorescence change (max-min) at 10 µM; CHO M4/Gqi5 cells, Fluo-4 calcium fluorescence, agonist mode; actives lie on both sides; actives 9% (n = 1,700); AID 1741; shares compounds with M1 ag;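 active = fluorescence change differing from the plate's solvent-only control wells at 99.7% confidence in both duplicates, whether higher or lower; inconclusive = differs from solvent controls in only one of two duplicates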
* marks the source's active call; other numbers are inactive results; u = inconclusive; x = no result given.

SMILES | HER2 expr 66K | M1 ag | M1 antag | Cdc25B inh | MKP-1 inh | HEK293 NFkB inh | M1 ag confirm | M4 agonist ctr
Cc1cccc(C)c1NC(=O)C(c1cccs1)N(Cc1ccco1)C(=O)Cn1nnc2ccccc21 (configuration not stated) | 107 | -0.00017 | -0.18 | 12 | 34 | 12 | x | x
Clc1ccc(OCCN2CCN(c3ncnc4sccc34)CC2)cc1 | 115 | 4.5* | -3.3* | -19 | 3 | 62* | 15 | -21
COc1ccc(N2C(=O)CCC(C(=O)N3CCCCC3)C2c2ccc(F)cc2)cc1 (configuration not stated) | 80 | -0.3 | -0.42 | -8 | 4 | 11 | x | x
O=C(Cn1nnc(-c2ccccc2F)n1)Nc1ccc2c(c1)OCO2 | 93 | 5.7* | -0.077 | 12 | -21 | 5 | u | -62
CCc1nc2ccccc2c(=O)n1CCCCn1c(CC)nc2ccccc2c1=O | 122 | -0.23 | 0.98 | -11 | 3 | 15 | x | x
Cn1nc(CC(=O)N2CCN(c3ccccc3)CC2)c2ccccc2c1=O | 143 | 1.3 | -0.029 | -1 | 9 | -2 | x | x
Cc1c(C(=O)N2CCc3ccccc3C2)sc2nc(-c3ccccc3)cn12 | 83 | 2.4* | -0.5 | -1 | 32 | -2 | -16 | u
CC1CCCN(C(=O)CSCC(=O)N=c2sc3ccccc3n2C)C1 (configuration not stated) | 100 | 0.75 | 0.56 | -11 | 28 | 1 | x | x
COc1ccccc1NC(=O)Cc1nn(C)c(=O)c2ccccc12 | 78 | 2.7* | -0.85 | 4 | 3 | 28 | 0.79 | u
CCCc1cc(C(=O)Nc2ccccc2C(=O)OC)no1 | 109 | -0.072 | -0.047 | -5 | -13 | 1 | x | x
COc1ccc(-n2c(O)c(C=NC3CC3)c(=O)[nH]c2=O)cc1 | 95 | 0.017 | 0.076 | 1 | -7 | 7 | x | x
C=C(C)CSc1nnc([C@@H]2CCCN2C(=O)OC(C)(C)C)o1 | 91 | -0.6 | 0.0043 | 6 | 26 | 9 | x | x
Cc1nn(Cc2ccc(Cl)c(Cl)c2)c(C)c1NC(=O)c1cc(-c2ccc3c(c2)OCO3)on1 | 63 | 4.1* | -1.9 | 1 | 27 | 19 | 31 | -11
Cc1ccc(N2CCCCn3c2nc2c3c(=O)n(CC(=O)O)c(=O)n2C)cc1 | 112 | -0.44 | 0.2 | -8 | -29 | 9 | x | x
Cc1cc(C)nc(SCc2ccc3nonc3c2)n1 | 121 | 0.6 | -0.032 | -13 | 2 | 13 | x | x
Cc1ccc(C(CC(=O)c2ccco2)SCCO)cc1 (configuration not stated) | -1.4* | 0.076 | -0.21 | 7 | 9 | 6 | x | x
CCOC(=O)N1CCC(N2Cc3cccc(C(=O)Nc4ccc(OC)c(OC)c4)c3C2=O)CC1 | 118 | 9* | -4* | -7 | 38 | -11 | -29 | -37
CCCCCn1c(CCNC(=O)c2cccs2)nc2ccccc21 | 78 | 11* | 0.39 | x | x | 18 | -30* | -79
CCn1cc(C(=O)OCC(=O)N(C)C2CCS(=O)(=O)C2)c(=O)c2ccc(C)nc21 (configuration not stated) | 104 | -0.47 | 1 | -9 | 18 | 2 | x | x
CCc1nc(SCC(=O)N2CCC(C)CC2)c2c(=O)n(C)c(=O)n(C)c2n1 | 91 | 3.4* | -3.5* | 0 | 13 | 9 | u | -24
CC(=O)N1CCc2cc(Br)cc(S(=O)(=O)NCCCN3CCCC(C)C3)c21 (configuration not stated) | 130 | 0.32 | -0.43 | -6 | -15 | 11 | x | x
CC(=O)c1cc(-c2nc3ccccc3n2C)n(C)c1 | 73 | -0.37 | 0.32 | -10 | 6 | 10 | x | x
Clc1ccccc1-c1ccc(/C=N/n2cnnc2)o1 | 109 | 0.75 | -0.024 | 4 | 4 | 8 | x | x
COc1ccc(C2(C(=O)N3CCCC3)CCOCC2)cc1OC | 78 | -0.22 | -0.35 | -10 | -8 | 1 | x | x
COc1ccc(N/C(C)=C2/C(=O)C(=O)N(CCO)C2c2ccc(Br)cc2)cc1 (configuration not stated) | 98 | -0.91 | -0.79 | 3 | -21 | 3 | x | x
SMILES | HER2 expr 66K | M1 ag | M1 antag | Cdc25B inh | MKP-1 inh | HEK293 NFkB inh | M1 ag confirm | M4 agonist ctr
COc1ccc(S(=O)(=O)N2CCN(c3nc4ccccc4nc3-n3nc(C)cc3C)CC2)cc1 | 112 | 0.22 | -1 | -9 | 5 | 8 | x | x
CCOC(=O)C1CCN(C(=O)Nc2ccc3nc(-c4ccco4)c(-c4ccco4)nc3c2)CC1 | 76 | 84* | -12* | x | x | 18 | 392* | u
CC1CCN(Cc2ccc(-c3nn[nH]n3)cc2)CC1 | 74 | 0.022 | -0.006 | -6 | -4 | 14 | x | x
Cc1ccc(C)n1-n1cnc2sc3c(c2c1=O)CCC3 | 117 | 0.35 | -0.055 | -13 | 15 | 19 | x | x
CC(C)OCCCNc1ncnc2c1[nH]c1ccccc12 | 72 | 3.2* | -4.3* | 7 | -3 | 14 | 1.9 | u
CCCCSc1nnc2nc(C)cc(C)n12 | 97 | 1.1 | 0.52 | 1 | 21 | -2 | x | x
COc1ccc2c(c1OC)C(=O)N1c3ccccc3C(=O)N(c3ccc(F)cc3)C21 (configuration not stated) | 104 | 13* | -1.7 | 5 | -19 | x | -13 | -27
CC(C)C(c1nnnn1C1CCCC1)N1CCN(C(=O)c2ccco2)CC1 (configuration not stated) | 84 | -0.76 | 0.14 | -4 | 5 | 2 | x | x
CCN1CCN(c2ncnc3c2oc2nc(C(C)C)c4c(c23)CCC4)CC1 | 88 | -0.018 | -0.48 | -25 | 29 | 3 | x | x
O=C(Nc1cccc(F)c1)c1c(F)c(F)c(F)c(F)c1F | 73 | 3.7* | -1 | 2 | 12 | -1 | -0.43 | -58
Cc1cc2c(s1)CCCCC(=O)N2 | 96 | 0.047 | 0.92 | 1 | 6 | 12 | x | x
Cc1ccc2[nH]c3c(c2c1)CN(C(=O)CN1CC(C)OC(C)C1)CC3 (configuration not stated) | 122 | 8.4* | -0.019 | 4 | -22 | x | 31 | 17
O=C(c1ccco1)N1CCN(C(=O)C(Sc2ccccc2)c2ccccc2)CC1 (configuration not stated) | 99 | 3.8* | -0.64 | -2 | 3 | 12 | u | -74
CCOC(=O)C1C(=O)NC(SCC(=O)OC)=C(C#N)C1c1ccccc1OCC (configuration not stated) | 91 | 0.89 | 0.2 | -4 | 12 | 16 | x | x
